Test results: ChEMBL document CHEMBL5058577, “EUbOPEN Chemogenomics Library 2 (Multiplex)” (2022)

System: U2OS
Assay: Multiplex assay against U2OS
Format: toxicity, cell-based
Conditions: human
Outline: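 Cells stained live at seeding with Hoechst33342, BioTracker Green Microtubule Cytoskeleton Dye, MitoTracker Red and Annexin V Alexa Fluor 680 were imaged on a CQ1 microscope at 37°C and 5% CO2 after compound addition. Their classification by CellPathfinder machine-learning gating ran from Hoechst high-intensity objects versus normal cells, to healthy, pyknosed or fragmented nuclei among normal cells, to mitotic or apoptotic among pyknosed cells. Tubulin, mitochondrial-mass and membrane-permeability phenotypes are per cents of healthy-nucleus cells.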

[1] = 12 h, 1 µM, compound concentration 1 uM, replicate 1
[2] = 12 h, 1 µM, compound concentration 1 uM, replicate 2
[3] = 12 h, 10 µM, compound concentration 10 uM, replicate 1
[4] = 12 h, 10 µM, compound concentration 10 uM, replicate 2
[5] = 24 h, 1 µM, compound concentration 1 uM, replicate 1
[6] = 24 h, 1 µM, compound concentration 1 uM, replicate 2
[7] = 24 h, 10 µM, compound concentration 10 uM, replicate 1
[8] = 24 h, 10 µM, compound concentration 10 uM, replicate 2
[9] = 48 h, 1 µM, compound concentration 1 uM, replicate 1
[10] = 48 h, 1 µM, compound concentration 1 uM, replicate 2
[11] = 48 h, 10 µM, compound concentration 10 uM, replicate 1
[12] = 48 h, 10 µM, compound concentration 10 uM, replicate 2

With `C[C@H]1[C@H]2CC[C@H]3[C@@H]4CC=C5C[C@@H](N(C)C)CC[C@]5(C)[C@H]4CC[C@]23CN1C` [CONESSINE] the “Population Apoptotic (%)” value [1] was 80%, the “Population Fragmented Nuclei (%)” value [1] was 23% and the “Population Healthy Nuclei (%)” value [1] was 70%. The “Population Hoechst High Intensity Objects (%)” value [1] was 2%, the “Population Membrane Permeable-Phenotype (%)” value [1] was 5% and the “Population Mitochondria Different-Phenotype (%)” value [1] was 1%. For the same compound, the “Population Mitotic Cells (%)” value [1] was 20%, the “Population Normal (%)” value [1] was 97% and the “Population Pyknosed Nuclei (%)” value [1] was 6%. The “Population Tubulin-Different-Phenotype (%)” value [1] was 2%, the “Total Cell Count” value [1] was 248 and the “Population Apoptotic (%)” value [2] was 58%. The “Population Fragmented Nuclei (%)” value [2] was 16%, the “Population Healthy Nuclei (%)” value [2] was 73% and the “Population Hoechst High Intensity Objects (%)” value [2] was 1%. The “Population Mitochondria Different-Phenotype (%)” value [2] was 2%, the “Population Mitotic Cells (%)” value [2] was 41% and the “Population Normal (%)” value [2] was 98%. The “Population Pyknosed Nuclei (%)” value [2] was 9%, the “Population Tubulin-Different-Phenotype (%)” value [2] was 3% and the “Total Cell Count” value [2] was 124. For the same compound, the “Population Apoptotic (%)” value [3] was 55%, the “Population Fragmented Nuclei (%)” value [3] was 19% and the “Population Healthy Nuclei (%)” value [3] was 71%. For the same compound, the “Population Hoechst High Intensity Objects (%)” value [3] was 2%, the “Population Membrane Permeable-Phenotype (%)” value [3] was 5% and the “Population Mitochondria Different-Phenotype (%)” value [3] was 0%. For the same compound, the “Population Mitotic Cells (%)” value [3] was 45%, the “Population Normal (%)” value [3] was 97% and the “Population Pyknosed Nuclei (%)” value [3] was 8%. For the same compound, the “Population Tubulin-Different-Phenotype (%)” value [3] was 1%, the “Total Cell Count” value [3] was 237 and the “Population Apoptotic (%)” value [4] was 100%. The “Population Fragmented Nuclei (%)” value [4] was 17%, the “Population Healthy Nuclei (%)” value [4] was 68% and the “Population Hoechst High Intensity Objects (%)” value [4] was 0%. For the same compound, the “Population Membrane Permeable-Phenotype (%)” value [4] was 8%, the “Population Mitochondria Different-Phenotype (%)” value [4] was 5% and the “Population Mitotic Cells (%)” value [4] was 0%. For the same compound, the “Population Normal (%)” value [4] was 99%, the “Population Pyknosed Nuclei (%)” value [4] was 13% and the “Population Tubulin-Different-Phenotype (%)” value [4] was 6%. For the same compound, the “Total Cell Count” value [4] was 107, the “Population Apoptotic (%)” value [5] was 90% and the “Population Fragmented Nuclei (%)” value [5] was 18%. For the same compound, the “Population Healthy Nuclei (%)” value [5] was 74%, the “Population Hoechst High Intensity Objects (%)” value [5] was 2% and the “Population Membrane Permeable-Phenotype (%)” value [5] was 6%. The “Population Mitochondria Different-Phenotype (%)” value [5] was 1%, the “Population Mitotic Cells (%)” value [5] was 9% and the “Population Normal (%)” value [5] was 97%. The “Population Pyknosed Nuclei (%)” value [5] was 7%, the “Population Tubulin-Different-Phenotype (%)” value [5] was 3% and the “Total Cell Count” value [5] was 307. For the same compound, the “Population Apoptotic (%)” value [6] was 100%, the “Population Fragmented Nuclei (%)” value [6] was 11% and the “Population Healthy Nuclei (%)” value [6] was 81%. The “Population Hoechst High Intensity Objects (%)” value [6] was 1%, the “Population Membrane Permeable-Phenotype (%)” value [6] was 8% and the “Population Mitochondria Different-Phenotype (%)” value [6] was 5%. For the same compound, the “Population Mitotic Cells (%)” value [6] was 0%, the “Population Normal (%)” value [6] was 98% and the “Population Tubulin-Different-Phenotype (%)” value [6] was 7%. The “Total Cell Count” value [6] was 153, the “Population Apoptotic (%)” value [7] was 65% and the “Population Fragmented Nuclei (%)” value [7] was 20%. For the same compound, the “Population Healthy Nuclei (%)” value [7] was 71%, the “Population Hoechst High Intensity Objects (%)” value [7] was 2% and the “Population Membrane Permeable-Phenotype (%)” value [7] was 2%. For the same compound, the “Population Mitochondria Different-Phenotype (%)” value [7] was 0%, the “Population Mitotic Cells (%)” value [7] was 35% and the “Population Normal (%)” value [7] was 97%. For the same compound, the “Population Pyknosed Nuclei (%)” value [7] was 7%, the “Population Tubulin-Different-Phenotype (%)” value [7] was 1% and the “Total Cell Count” value [7] was 265. For the same compound, the “Population Apoptotic (%)” value [8] was 100%, the “Population Fragmented Nuclei (%)” value [8] was 19% and the “Population Hoechst High Intensity Objects (%)” value [8] was 4%. For the same compound, the “Population Membrane Permeable-Phenotype (%)” value [8] was 10%, the “Population Mitochondria Different-Phenotype (%)” value [8] was 4% and the “Population Mitotic Cells (%)” value [8] was 0%. For the same compound, the “Population Normal (%)” value [8] was 95%, the “Population Pyknosed Nuclei (%)” value [8] was 8% and the “Population Tubulin-Different-Phenotype (%)” value [8] was 9%. The “Total Cell Count” value [8] was 134, the “Population Apoptotic (%)” value [9] was 83% and the “Population Fragmented Nuclei (%)” value [9] was 16%. The “Population Healthy Nuclei (%)” value [9] was 79%, the “Population Hoechst High Intensity Objects (%)” value [9] was 2% and the “Population Membrane Permeable-Phenotype (%)” value [9] was 4%. The “Population Mitochondria Different-Phenotype (%)” value [9] was 2%, the “Population Mitotic Cells (%)” value [9] was 16% and the “Population Normal (%)” value [9] was 97%. For the same compound, the “Population Pyknosed Nuclei (%)” value [9] was 4%, the “Population Tubulin-Different-Phenotype (%)” value [9] was 1% and the “Total Cell Count” value [9] was 430. The “Population Apoptotic (%)” value [10] was 86%, the “Population Healthy Nuclei (%)” value [10] was 73% and the “Population Mitochondria Different-Phenotype (%)” value [10] was 0%. For the same compound, the “Population Mitotic Cells (%)” value [10] was 13%, the “Population Pyknosed Nuclei (%)” value [10] was 9% and the “Population Tubulin-Different-Phenotype (%)” value [10] was 2%. The “Total Cell Count” value [10] was 227, the “Population Apoptotic (%)” value [11] was 89% and the “Population Fragmented Nuclei (%)” value [11] was 19%. For the same compound, the “Population Healthy Nuclei (%)” value [11] was 73%, the “Population Hoechst High Intensity Objects (%)” value [11] was 1% and the “Population Membrane Permeable-Phenotype (%)” value [11] was 4%. The “Population Mitochondria Different-Phenotype (%)” value [11] was 2%, the “Population Mitotic Cells (%)” value [11] was 10% and the “Population Normal (%)” value [11] was 98%. For the same compound, the “Population Pyknosed Nuclei (%)” value [11] was 7%, the “Population Tubulin-Different-Phenotype (%)” value [11] was 3% and the “Total Cell Count” value [11] was 370. For the same compound, the “Population Apoptotic (%)” value [12] was 85%, the “Population Fragmented Nuclei (%)” value [12] was 15% and the “Population Healthy Nuclei (%)” value [12] was 72%. For the same compound, the “Population Hoechst High Intensity Objects (%)” value [12] was 6%, the “Population Membrane Permeable-Phenotype (%)” value [12] was 9% and the “Population Mitochondria Different-Phenotype (%)” value [12] was 5%. The “Population Mitotic Cells (%)” value [12] was 15%, the “Population Normal (%)” value [12] was 93% and the “Population Pyknosed Nuclei (%)” value [12] was 12%. For the same compound, the “Population Tubulin-Different-Phenotype (%)” value [12] was 6% and the “Total Cell Count” value [12] was 175.
